For 9 compounds, Drug recovery, Activity and dose excreted results are on record in ChEMBL document CHEMBL3244294, “Dehydrative metabolites of 1-(3-chlorophenyl)-1methyl-2-phenyl-2-(2-pyridine)ethanol as potential hypocholesteremic agents” (J Med Chem, 1978).

In series [1] the test system is Serum. Nature of the series: Drug recovery in Sprague-Dawley rat serum treated with 1-(3-Chlorophenyl)-1-methyl-2-phenyl-2-(2-pyridine)ethanol at 25 mg/kg, ip after 10 hrs by RP-HPLC analysis. The series is classed as ADME, organism-based. Set-up: dose 25 mg/kg, route intraperitoneal. As to conditions: in vivo. The essentials:
(§1)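 Rats received 25 mg/kg ³H-labelled parent (tritium in 2-phenyl ring) by ip injection as an aqueous 0.26% Tween 80 suspension. Serum was taken by cardiac puncture at 2, 10 or 72 h (three rats), separated at 1700g for 30 min and deproteinized with methanol. The residue was analysed by C-18 reverse-phase HPLC. Values are percent of total recovered HPLC radioactivity.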

Series [2] has as its system Serum. Kind of series: Drug recovery in Sprague-Dawley rat serum treated with 1-(3-Chlorophenyl)-1-methyl-2-phenyl-2-(2-pyridine)ethanol at 25 mg/kg, ip after 72 hrs by RP-HPLC analysis. Format: ADME, organism-based. More on the design: dose 25 mg/kg, route intraperitoneal. As to conditions: in vivo. The procedure, abridged:
as §1

Series [3] concerns Serum. Nature of the series: Drug recovery in Sprague-Dawley rat serum treated with 1-(3-Chlorophenyl)-1-methyl-2-phenyl-2-(2-pyridine)ethanol at 25 mg/kg, ip after 2 hrs by RP-HPLC analysis. Format: ADME, organism-based. More on the design: dose 25 mg/kg, route intraperitoneal. As to conditions: in vivo. The essentials: as §1
Series [4] can be described thus: Drug recovery in sephadex G-10 chromatographic fraction of Sprague-Dawley rat urine treated with 1-(3-Chlorophenyl)-1-methyl-2-phenyl-2-(2-pyridine)ethanol at 25 mg/kg, ip by RP-HPLC analysis. Set-up: dose 25 mg/kg, route intraperitoneal. Format: ADME, organism-based. As to conditions: in vivo. The procedure, abridged: (§2)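 One rat was dosed ip at 25 mg/kg with ³H-labelled parent in aqueous 0.26% Tween 80, and urine was collected over 72 h. Urine was either pentane-extracted or fractionated on Sephadex G-10; fraction III was the radioactive eluate free of appreciable urine constituents. Fractions were analysed by C-18 reverse-phase HPLC as percent of total recovered radioactivity.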

Series [5] deals with Serum. Kind of series: Drug recovery in hydrolyzed fraction of Sprague-Dawley rat serum treated with 1-(3-Chlorophenyl)-1-methyl-2-phenyl-2-(2-pyridine)ethanol at 25 mg/kg, ip after 72 hrs by RP-HPLC analysis. The series is classed as ADME, organism-based. Set-up: dose 25 mg/kg, route intraperitoneal. As to conditions: in vivo. The essentials:
(§3)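 ³H-labelled parent was given at 25 mg/kg ip in aqueous 0.26% Tween 80, and serum was collected by cardiac puncture at 72 h. Part of the serum was hydrolysed for 48 h with aryl sulfatase and glucuronidase, then deproteinized with methanol. The residue was run on C-18 reverse-phase HPLC. Values are percent of total recovered HPLC radioactivity.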

In series [6] the test system is Rattus norvegicus. Kind of series: Estrogenicity in Sprague-Dawley rat assessed as uterus weight measured per gram of body weight at 25 mg/kg, po for 7 days in presence of 17-beta estradiol (reference value: 0.01 +/- 0.02 mg). As to conditions: in vivo, 168 h. The series is classed as ADME, organism-based. More on the design: dose 25 mg/kg, route oral. The essentials:
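From 7 days later they were dosed orally by intubation with aqueous suspensions (25 mg/kg) for 7 consecutive days. On day 8 uteri were blotted free of fluid and weighed, expressed as mg/g body weight ×100. A standard curve came from sc 17β-estradiol in peanut oil, giving µg estradiol equivalent to 25 mg compound.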

In series [7] the test system is Rattus norvegicus. Nature of the series: Hypocholesteremic activity in Sprague-Dawley rat assessed as reduction in serum cholesterol level at 25 mg/kg for 7 days relative to control. The series is classed as functional. Set-up: scale not given: the % may be the effect or the level left. The essentials:
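Male rats (200 g) were dosed at 25 mg/kg for 7 days, with dosing starting at 1 p.m. Sera were taken 24 h after the final dose, and serum cholesterol was determined by the method of Block et al. Results are reported as mean ± standard deviation and compared with controls by two-tailed Student's t test.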

The nature of series [8]: Drug recovery in sephadex G-10 chromatographic fraction of Sprague-Dawley rat urine at 25 mg/kg, ip by RP-HPLC analysis. The series is classed as ADME, organism-based. More on the design: dose 25 mg/kg, route intraperitoneal. As to conditions: read-out: Drug recovery. The procedure, abridged:
as §2

Series [9] concerns Serum. Kind of series: Drug recovery in Sprague-Dawley rat serum at 25 mg/kg, ip after 10 hrs by RP-HPLC analysis. Format: ADME, organism-based. Set-up: dose 25 mg/kg, route intraperitoneal. As to conditions: in vivo. The procedure, abridged:
as §1

Series [10] has as its system Serum. Kind of series: Drug recovery in Sprague-Dawley rat serum at 25 mg/kg, ip after 72 hrs by RP-HPLC analysis. Format: ADME, organism-based. More on the design: dose 25 mg/kg, route intraperitoneal. As to conditions: in vivo. The procedure, abridged: as §1
For series [11], the system named is Serum. Nature of the series: Drug recovery in Sprague-Dawley rat serum at 25 mg/kg, ip after 2 hrs by RP-HPLC analysis. As to conditions: in vivo. Format: ADME, organism-based. More on the design: dose 25 mg/kg, route intraperitoneal. The procedure, abridged:
as §1

Series [12] is described as follows: Drug recovery in pentane extract of Sprague-Dawley rat urine at 25 mg/kg, ip by RP-HPLC analysis. The series is classed as ADME, organism-based. More on the design: dose 25 mg/kg, route intraperitoneal. As to conditions: read-out: Drug recovery. The essentials: as §2
In series [13] the test system is Serum. Nature of the series: Drug recovery in hydrolyzed fraction of Sprague-Dawley rat serum at 25 mg/kg, ip after 72 hrs by RP-HPLC analysis. Format: ADME, organism-based. More on the design: dose 25 mg/kg, route intraperitoneal. As to conditions: in vivo. The procedure, abridged: as §3
For series [14], the system named is Serum. Nature of the series: Drug recovery in pentane extract of Sprague-Dawley rat serum treated with 1-(3-Chlorophenyl)-1-methyl-2-phenyl-2-(2-pyridine)ethanol at 25 mg/kg, ip by RP-HPLC analysis. Format: ADME, organism-based. More on the design: dose 25 mg/kg, route intraperitoneal. As to conditions: in vivo.

As for `c1ccc(Cc2ccccn2)cc1`, the Drug recovery amounted to 2.4% with Serum [1]; 2.2% in the series on Serum [2]; 4.7% in the series with Serum [3]; 0.2% in [4]; 1.2% with Serum [5].

For `C/C(=C(\c1ccc(O)cc1)c1ccccn1)c1cccc(Cl)c1`, the Drug recovery with Serum [1] came out at 0.3%; in the series with Serum [2] it was 0.2%; in series [4], 0.4%; in the series on Serum [5], 0.3%. For the same compound, the Activity with Rattus norvegicus [6] came to 0.02 µg; with Rattus norvegicus [7], 30.5%.

As to `CC(O)(c1cccc(Cl)c1)C(c1ccccc1)c1ccccn1` (stereo not given), the dose excreted is below 0.1% in series [8] and 1.6% in [12]. The Drug recovery in the series with Serum [9] is given as 0.9%; in the series on Serum [10] it was 1.2%; in the series on Serum [11] it was 22%; with Serum [13] it was 1.2%. The values for the Activity in the series with Rattus norvegicus [6] and with Rattus norvegicus [7] were 0.49 µg and 49.5%, respectively.

Compound `C/C(=C(/c1ccccc1)c1ccccn1)c1cccc(Cl)c1` showed a Drug recovery in the series with Serum [14] of 0.1%. Further, the Activity in the series with Rattus norvegicus [6] is 0.22 µg; in the series with Rattus norvegicus [7], 36.1%.

With `C=C(c1cccc(Cl)c1)C(c1ccccc1)c1ccccn1` (stereo not given), the Activity with Rattus norvegicus [7] was determined as 10.1%.

As to `C=C(c1cccc(Cl)c1)C(c1ccc(O)cc1)c1ccccn1` (stereo not given), in the series on Rattus norvegicus [7], the Activity is on record as 4%.

Regarding `C/C(=C(\c1ccccc1)c1ccccn1)c1cccc(Cl)c1`, the Drug recovery with Serum [14] was 0.1%. Besides, the values for the Activity in the series with Rattus norvegicus [6] and in the series on Rattus norvegicus [7] were 0.92 µg and 62.8%, respectively.

On to `CC(O)(c1cccc(Cl)c1)C(c1ccc(O)cc1)c1ccccn1` (stereo not given), for which the Activity in the series on Rattus norvegicus [6] is 0.92 µg; in the series with Rattus norvegicus [7], 43.5%.

For the compound `C/C(=C(/c1ccc(O)cc1)c1ccccn1)c1cccc(Cl)c1`, the Drug recovery was determined as 0.9% in the series with Serum [1], 1.1% with Serum [2], 3.3% in series [4] and 0.4% with Serum [5]. Besides, the Activity in the series on Rattus norvegicus [6] was determined as 0.03 µg; in the series with Rattus norvegicus [7], 38.1%.
